Laboratory results from publication PMC8233206 (The Journal of Biological Chemistry, 2021).
Where two headings read alike, the source gives them in different places.

Tests used:
HPNE cells = experiment: Seahorse XF glycolysis stress assay, glucose-induced ECAR; format: cell-based, human
In short: (§1)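 Seeded 48 h before in growth medium (1.5 × 10⁴ Panc03.27, MDA-MB-231, HPNE; 1.2 × 10⁴ Mia Paca-2; 2.0 × 10⁴ QGP1). MCT1/2 inhibitor 0.5 μM or DMSO added 4 h pre-assay. Medium: DMEM without NaHCO₃, 2 mM glutamine, 5 mM glucose, pH 7.4. Injected in order: 2 mM sodium pyruvate, 10 mM glucose, 2 μM oligomycin, 50 mM 2-DG. Glucose-induced/baseline ECAR ratio, normalized to Hoechst cell counts and 0 mM pyruvate; three experiments.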

bovine heart LDH = bovine heart LDH (Bos taurus, UniProt Q5E9B1); experiment: LDH coupled-enzyme kinetic assay; format: biochemical
Mia Paca-2 cells = experiment: Seahorse XF glycolysis stress assay, glucose-induced ECAR; format: cell-based, human
In short: as §1

Panc03.27 cells = experiment: as above; format: cell-based, human
In short: as §1

MDA-MB-231 cells = experiment: as above; format: cell-based, human
In short: as §1

[1] = target: purified human recombinant LDHA (Homo sapiens, UniProt P00338); experiment: LDH coupled-enzyme kinetic assay; format: biochemical
[2] = tested on: LDH in extracts from Mia Paca-2 cells; experiment: LDH enzyme kinetics in cell extracts; format: biochemical, human; conditions: Mia Paca-2 cell extract
In short: (§2)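 Cells washed in ice-cold PBS, lysed in ice-cold LDH assay lysis buffer, protein measured by Coomassie. Extract mixed with Tris/NaCl/NADH buffer and Tris/NaCl/pyruvate (0–30 mM). Plate shaken 30 s, then A340 read five times at 30-s intervals; initial velocities from NADH oxidation. Enzyme-free and pyruvate-free controls run. Vmax, Vpeak, apparent Km and Ki from biphasic curve fits. Triplicate, three independent experiments; mean ± SE.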

[3] = tested on: LDH in extracts from Panc03.27 cells; experiment: LDH enzyme kinetics in cell extracts; format: biochemical, human; conditions: Panc03.27 cell extract
In short: as §2

[4] = tested on: LDH in extracts from MDA-MB-231 cells; experiment: LDH enzyme kinetics in cell extracts; format: biochemical, human; conditions: MDA-MB-231 cell extract
In short: as §2

human recombinant LDHB = human recombinant LDHB (Homo sapiens, UniProt P07195); experiment: LDH coupled-enzyme kinetic assay; format: biochemical
QGP1 cells = experiment: Seahorse XF glycolysis stress assay, glucose-induced ECAR; format: cell-based, human
In short: as §1

[5] = tested on: LDH in extracts from HPNE cells; experiment: LDH enzyme kinetics in cell extracts; format: biochemical, human; conditions: HPNE cell extract
In short: as §2

[6] = tested on: LDH in extracts from QGP1 cells; experiment: LDH enzyme kinetics in cell extracts; format: biochemical, human; conditions: QGP1 cell extract
In short: as §2

[7] = humans; 230 mM at 5 ml/s injection rate; cited from earlier work
[8] = mice; injection of 80 mM hyperpolarized solution; cited from earlier work
[9] = 2 mM sodium pyruvate, medium with 5 mM glucose, DMSO control
[10] = LDH bovine heart, pyruvate 0–30 mM
[11] = read-out: Ki (apparent, substrate inhibition)
[12] = 0.5 μM AZD3965 pretreatment 4 h, 5 mM glucose, vs DMSO control

Chain of bovine heart LDH (Q5E9B1 2-334): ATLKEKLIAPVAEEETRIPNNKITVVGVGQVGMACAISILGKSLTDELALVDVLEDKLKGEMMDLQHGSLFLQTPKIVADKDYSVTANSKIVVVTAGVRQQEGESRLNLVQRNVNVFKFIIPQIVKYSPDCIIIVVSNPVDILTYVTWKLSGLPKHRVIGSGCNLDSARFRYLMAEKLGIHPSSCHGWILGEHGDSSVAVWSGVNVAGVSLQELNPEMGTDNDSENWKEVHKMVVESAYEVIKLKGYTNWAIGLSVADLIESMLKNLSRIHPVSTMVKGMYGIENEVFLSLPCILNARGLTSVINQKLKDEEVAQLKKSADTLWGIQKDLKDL
Chain of human recombinant LDHB (P07195 whole entry): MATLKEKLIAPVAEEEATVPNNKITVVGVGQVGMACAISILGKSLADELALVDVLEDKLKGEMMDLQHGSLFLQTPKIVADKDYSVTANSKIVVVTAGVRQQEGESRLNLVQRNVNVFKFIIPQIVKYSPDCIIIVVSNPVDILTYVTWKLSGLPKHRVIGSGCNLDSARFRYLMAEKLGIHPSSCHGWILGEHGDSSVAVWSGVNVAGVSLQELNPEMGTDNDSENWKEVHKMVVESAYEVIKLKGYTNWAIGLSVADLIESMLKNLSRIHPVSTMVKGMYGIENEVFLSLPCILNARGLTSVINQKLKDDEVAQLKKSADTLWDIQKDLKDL

CC(=O)C(=O)O [pyruvate]
Decrease of glucose-stimulated ECAR (HPNE cells; [9]): less than 10%
Ki (bovine heart LDH): 1.75 ± 0.11 mM
Vmaz (maximal initial velocity from activation curve fit) (bovine heart LDH; [10]): 3.23 ± 0.10 ΔAbs/s∗10^−3/μg protein
Vpeak (peak initial velocity of the biphasic curve fit) (bovine heart LDH; [10]): 2.08 ΔAbs/s∗10^−3/μg protein
Decrease of glucose-stimulated ECAR (Mia Paca-2 cells; [9]): > 30%
Decrease of glucose-stimulated ECAR (Panc03.27 cells; [9]): > 30%
Decrease of glucose-stimulated ECAR (MDA-MB-231 cells; [9]): > 30%
Ki [1]: 5.33 ± 0.49 mM
Vmaz (maximal initial velocity from activation curve fit) ([1]; rLDHA, pyruvate 0–30 mM): 1.00 ± 0.04 ΔAbs/s∗10^−3/μg protein
Vpeak (peak initial velocity of the biphasic curve fit) ([1]; rLDHA, pyruvate 0–30 mM): 0.75 ΔAbs/s∗10^−3/μg protein
Vmaz (maximal initial velocity from activation curve fit) [2]: 0.88 ± 0.03 ΔAbs/s∗10^−3/μg protein
Vpeak (peak initial velocity of the biphasic curve fit) [2]: 0.66 ΔAbs/s∗10^−3/μg protein
Ki [2, 11]: 4.26 ± 0.32 mM
Km ([2]; read-out: Km (apparent)): 110 ± 10 µM
Vmaz (maximal initial velocity from activation curve fit) [3]: 2.00 ± 0.07 ΔAbs/s∗10^−3/μg protein
Vpeak (peak initial velocity of the biphasic curve fit) [3]: 1.56 ΔAbs/s∗10^−3/μg protein
Ki [3, 11]: 2.33 ± 0.21 mM
Km ([3]; read-out: Km (apparent)): 50 µM
Vmaz (maximal initial velocity from activation curve fit) [4]: 2.98 ± 0.17 ΔAbs/s∗10^−3/μg protein
Vpeak (peak initial velocity of the biphasic curve fit) [4]: 2.20 ΔAbs/s∗10^−3/μg protein
Ki [4, 11]: 3.39 ± 0.5 mM
Km ([4]; read-out: Km (apparent)): 100 ± 20 µM
Ki (human recombinant LDHB): 2.88 ± 0.4 mM
Vmaz (maximal initial velocity from activation curve fit) (human recombinant LDHB; rLDHB, pyruvate 0–30 mM): 1.00 ± 0.05 ΔAbs/s∗10^−3/μg protein
Vpeak (peak initial velocity of the biphasic curve fit) (human recombinant LDHB; rLDHB, pyruvate 0–30 mM): 0.75 ΔAbs/s∗10^−3/μg protein
Decrease of glucose-stimulated ECAR (QGP1 cells; [9]): > 30%
Vmaz (maximal initial velocity from activation curve fit) [5]: 2.71 ± 0.08 ΔAbs/s∗10^−3/μg protein
Vpeak (peak initial velocity of the biphasic curve fit) [5]: 1.98 ΔAbs/s∗10^−3/μg protein
Ki [5, 11]: 2.67 ± 0.2 mM
Km ([5]; read-out: Km (apparent)): 90 ± 10 µM
Vmaz (maximal initial velocity from activation curve fit) [6]: 1.85 ± 0.05 ΔAbs/s∗10^−3/μg protein
Vpeak (peak initial velocity of the biphasic curve fit) [6]: 1.42 ΔAbs/s∗10^−3/μg protein
Ki [6, 11]: 3.42 ± 0.25 mM
Km ([6]; read-out: Km (apparent)): 80 ± 10 µM

CC(=O)[13C](=O)O [[1-^13C]pyruvate]
Blood pyruvate concentration [7]: ≥ 2 mM
Blood pyruvate concentration [8]: ~8 mM

Cc1[nH]nc(C(F)(F)F)c1Cc1sc2c(c1C(=O)N1C[C@](C)(O)CO1)c(=O)n(C)c(=O)n2C(C)C [AZD3965, reference compound]
Effect on 2 mM pyruvate-induced inhibition of glucose-stimulated ECAR (HPNE cells; [12]): blocked
Effect on 2 mM pyruvate-induced inhibition of glucose-stimulated ECAR (Mia Paca-2 cells; [12]): blocked
Effect on 2 mM pyruvate-induced inhibition of glucose-stimulated ECAR (Panc03.27 cells; [12]): blocked
Effect on 2 mM pyruvate-induced inhibition of glucose-stimulated ECAR (MDA-MB-231 cells; [12]): no significant effects
Effect on 2 mM pyruvate-induced inhibition of glucose-stimulated ECAR (QGP1 cells; [12]): blocked
